High-throughput results: PubChem, The Scripps Research Institute Molecular Screening Center
An excerpt weighted towards active compounds, which were near 4.5% of everything screened.
OX1R antag-1 – blocks the human orexin 1 receptor; 330,000 compounds, 1.8% hits; O43613; inhibition, % at 6.6 µM; OX1R-expressing cells, FRET antagonist read-out; in the data active = inhibition mostly above about 38%, no sharp cut-off; inactive = mostly below about 40%;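 note: 0% = agonist challenge alone and 100% = reference antagonist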
GPR7 antag – blocks human GPR7 receptor signaling; P48145; GPR7-expressing cells, fluorescence antagonist assay; inhibition, % at 4.4 µM; 290,000 compounds, 1.1% hits; AID 1861; in the data active = inhibition above about 16%, passing the limit was not always enough;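 note: cells stimulated with the agonist NPW; 0% = agonist with vehicle and 100% = vehicle without agonist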
Target sequence (P48145 whole entry, looked up): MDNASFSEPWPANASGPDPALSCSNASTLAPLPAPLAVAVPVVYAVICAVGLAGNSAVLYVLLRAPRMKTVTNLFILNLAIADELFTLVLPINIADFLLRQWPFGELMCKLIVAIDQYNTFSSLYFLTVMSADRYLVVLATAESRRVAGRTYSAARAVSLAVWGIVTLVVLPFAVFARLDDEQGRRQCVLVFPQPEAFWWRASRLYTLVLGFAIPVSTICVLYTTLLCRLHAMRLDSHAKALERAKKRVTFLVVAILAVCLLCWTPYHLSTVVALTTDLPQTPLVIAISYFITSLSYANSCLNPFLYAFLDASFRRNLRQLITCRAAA
OX1R antag-2 – antagonists of human orexin 1 receptor; O43613; CHO/OX1R cells, Fluo-8 calcium fluorescence, orexin A; inhibition, % at 5 µM; 330,000 compounds, 0.43% hits; AID 434989;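 active = inhibition above its plate's threshold, mean inhibition of all tested compounds on the plate plus 3 SD, cut at about 37% in these data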;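 note: 0% = orexin A challenge wells and 100% = SB-334867-A antagonist wells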
TAAR1 antagonist – antagonists of human TAAR1. CHO RD-HGA16 TAAR1, Fluo-8 calcium fluorescence, antagonist. inhibition, % at 3 µM. 360,000 compounds, 1.5% hits. AID 624466;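 active = inhibition above a per-plate cutoff, the mean inhibition of test compounds on that plate plus 3 SD, cut at about 49% in these data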;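 note: 0% = DMSO plus EC80 beta-PEA response and 100% = DMSO alone without agonist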
Target sequence (Q96RJ0 whole entry, looked up): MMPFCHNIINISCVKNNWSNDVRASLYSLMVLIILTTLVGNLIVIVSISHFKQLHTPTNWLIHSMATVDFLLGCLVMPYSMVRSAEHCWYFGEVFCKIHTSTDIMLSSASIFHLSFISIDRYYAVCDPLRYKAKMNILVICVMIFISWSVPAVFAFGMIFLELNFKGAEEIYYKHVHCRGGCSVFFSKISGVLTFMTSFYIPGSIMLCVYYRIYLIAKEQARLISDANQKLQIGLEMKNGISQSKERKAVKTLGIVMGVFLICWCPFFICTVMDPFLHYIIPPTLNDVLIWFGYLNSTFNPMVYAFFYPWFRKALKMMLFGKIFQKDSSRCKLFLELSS
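System: RD-HGA16 CHO cells with stable hTAAR1 and Gα16 | Probe or stimulus: EC80 β-phenethylamine stimulus | Dosing: 3 µM, single point | Times: Dye loading 75 min at 37 °C, then 30 min room temperature | Measured by: Fluo-8 calcium-sensitive fluorescence | Read-out basis: % inhibition of agonist calcium response | Replicates: n of 1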
TAAR1 agonist – agonists of human TAAR1; Q96RJ0; CHO RD-HGA16 TAAR1, Fluo-8 calcium fluorescence; vehicle wells 0%, saturating PEA agonist 100%; activation, % at 3 µM; 360,000 compounds, 0.99% hits;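 active = activation above the mean activation of all test compounds in the run plus 3 SD, cut at about 38% in these data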
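Test system: RD-HGA16 (CHO) cells co-expressing Gα16 and hTAAR1 | Doses: Single dose, 3 µM | Schedule: 17-24 h seeding, 75 min 37 °C dye, 30 min RT | Evaluation: % activation from peak over basal fluorescence ratio, DMSO-to-PEA scaled | Technique: Kinetic Fluo-8 calcium fluorescence | Benchmarks: Low control DMSO, high control PEA (EC100)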
CHO parental Ca – signal in parental CHO cells, OX1R antagonist counter-screen; parental CHO-K1, ATP-induced calcium, Fluo-8 fluorescence; inhibition, % at 5.6 µM; 330,000 compounds, 0.63% hits;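 active = inhibition above that plate's mean sample inhibition plus 3 SD, cut at about 26% in these data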;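 note: 0% = ATP-challenged DMSO wells and 100% = DMSO wells without ATP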
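Assay system: untransfected parental CHO cell line. Also added: ATP agonist challenge. Dosing: one dose, 5.6 µM nominal. Measured by: Fluo-8 fluorescence. Read-out: % inhibition. Benchmarks: ATP wells versus no-ATP DMSO wells. Repeats: no replicates.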
TAAR1 nonsel count – counter-screen for TAAR1 antagonists: nonselective antagonists. shares compounds with TAAR1 antagonist. counterscreen cell line, calcium fluorescence, antagonist mode. 2,400 compounds, 77% hits. inhibition, % at 3 µM; in the data active = inhibition above about 22%;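 note: CHO-Ga16 host cells stimulated with ATP at an EC80 level; 0% = agonist EC80 plus vehicle and 100% = vehicle without agonist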
TAAR1 antag conf – confirmation of human TAAR1 antagonists. shares compounds with TAAR1 antagonist. TAAR1-expressing cells, fluorescence antagonist read-out. inhibition, % at 3 µM. 2,400 compounds, 40% hits. AID 651785; in the data active = inhibition above about 49%;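 note: CHO-Ga16 host cells challenged with agonist PEA near its EC80; 0% = agonist at EC80 plus vehicle and 100% = vehicle with no agonist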
Ga16 nonsel ag – counter-screen for TAAR1 antagonists: nonselective Ga16 agonists; Ga16-expressing cells, calcium fluorescence, agonist counterscreen; activation, % at 3 µM; AID 651953; 2,400 compounds, 18% hits; shares compounds with TAAR1 antagonist; in the data active = activation above about 12%;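 note: 0% = vehicle wells and 100% = saturating stimulus response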
TAAR1 ag count – counter-screen for human TAAR1 antagonists: TAAR1 agonists | shares compounds with TAAR1 antagonist | hTAAR1 cell line, fluorescence activation, agonist mode | activation, % at 3 µM | 2,400 compounds, 2% hits; in the data active = activation above about 37%;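 note: CHO cells stably expressing TAAR1 with calcium dye readout; 0% = DMSO vehicle and 100% = full agonist response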
Starred values were filed as active, the others as inactive.

O=C(c1ccc(CS(=O)Cc2ccccc2Cl)o1)N1CCN(c2ccccn2)CC1 (stereo not drawn) was read as OX1R antag-1 -3, GPR7 antag 13, OX1R antag-2 -34, TAAR1 antagonist 49*, TAAR1 agonist 17, CHO parental Ca -27, TAAR1 nonsel count 15, TAAR1 antag conf 32, Ga16 nonsel ag 8 and TAAR1 ag count 6.
`COC(=O)C1=C(C)NC(=S)NC1c1ccc(Br)cc1` (stereo not drawn) gave TAAR1 antagonist -7 and TAAR1 agonist 3.
`COc1ccc(C2CC(=O)C(c3ccccc3OC)=CN2Cc2ccccc2)cc1` (stereo not drawn) gave TAAR1 antagonist 56*, TAAR1 agonist 6, TAAR1 nonsel count 21, TAAR1 antag conf 37, Ga16 nonsel ag 5 and TAAR1 ag count 5.
Screening CCN(Cc1ccccc1)S(=O)(=O)c1ccccc1Br returned OX1R antag-1 29, OX1R antag-2 -10, TAAR1 antagonist -4, TAAR1 agonist -1 and CHO parental Ca -15.
`COc1ccc2c(c1)[C@@]1(OCCC=C[C@H]1C)C(=O)N2Cc1ccccc1C(F)(F)F` gave TAAR1 antagonist -49 and TAAR1 agonist 6.
COc1cc2c(cc1OC)/C(=C/C(=O)c1cccc([N+](=O)[O-])c1)NCC2 was read as OX1R antag-1 28, GPR7 antag -22, OX1R antag-2 -39, TAAR1 antagonist 50*, TAAR1 agonist 5, CHO parental Ca -26, TAAR1 nonsel count 26*, TAAR1 antag conf 29, Ga16 nonsel ag 5 and TAAR1 ag count 0.
`COC(=O)C1=C(C)N(Cc2ccc(C(F)(F)F)cc2)C(=NCc2ccccc2)NC1c1ccccc1` (stereo not drawn) gave TAAR1 antagonist 51*, TAAR1 agonist 34, TAAR1 nonsel count 36*, TAAR1 antag conf 32, Ga16 nonsel ag 18* and TAAR1 ag count 36.
`O=C(C(=O)N1CCC(CNS(=O)(=O)c2cccc(C(F)(F)F)c2)CC1)c1cc2ccccc2o1` gave TAAR1 antagonist -12 and TAAR1 agonist -1.
`COc1ccc(S(=O)(=O)Nc2ncccn2)cc1` gave OX1R antag-1 9, GPR7 antag -4, OX1R antag-2 -18, TAAR1 antagonist 105*, TAAR1 agonist -3, CHO parental Ca 4, TAAR1 nonsel count 3, TAAR1 antag conf -1, Ga16 nonsel ag 1 and TAAR1 ag count 1.
`COc1cccc(NC(=O)c2cc(-c3ccc(C)o3)nc3ccccc23)c1` gave OX1R antag-1 6, GPR7 antag -7, OX1R antag-2 -17, TAAR1 antagonist 55*, TAAR1 agonist 7, CHO parental Ca -9, TAAR1 nonsel count 25*, TAAR1 antag conf 42, Ga16 nonsel ag 7 and TAAR1 ag count 5.
For CCOc1ccc2[nH]c(=O)c(CN(Cc3cccs3)Cc3nnnn3C(C)(C)CC)cc2c1 the results were OX1R antag-1 7, GPR7 antag -9, OX1R antag-2 -14, TAAR1 antagonist 55*, TAAR1 agonist 12, CHO parental Ca -46, TAAR1 nonsel count 13, TAAR1 antag conf 37, Ga16 nonsel ag 5 and TAAR1 ag count 14.
Screening O=C(CCC(=O)N1CCOCC1)NCCc1ccc(F)cc1 returned OX1R antag-1 10, OX1R antag-2 -9, CHO parental Ca -4, TAAR1 nonsel count -5 and Ga16 nonsel ag 1.
`CC(C)C[C@H]1CN(CCCC[C@@H]2CNC(=O)C(=O)N2CC2CCCCC2)C(=O)C(=O)N1CC1CCCCC1` gave TAAR1 antagonist -14 and TAAR1 agonist 0.
`O=C(N/N=C\c1cc(Br)cs1)c1ccncc1` gave OX1R antag-1 12, GPR7 antag -11, OX1R antag-2 0, TAAR1 antagonist 2, TAAR1 agonist 14 and CHO parental Ca -2.
Screening O=C(NCC1COc2ccccc2O1)C1CCN(S(=O)(=O)c2ccc(Cl)cc2)CC1 (stereo not drawn) returned OX1R antag-1 3, OX1R antag-2 -6, TAAR1 antagonist 51*, TAAR1 agonist 14, CHO parental Ca -17, TAAR1 nonsel count 24*, TAAR1 antag conf 42, Ga16 nonsel ag 12* and TAAR1 ag count 12.
COc1ccc2c(c1)[C@]1(C(=O)N2C)C2=C(CCCC2=O)Oc2cc(C)oc(=O)c21 was read as TAAR1 antagonist -5 and TAAR1 agonist 0.
`CCc1cc2c(nc1CC)CCCN2S(=O)(=O)c1ccc(C(F)(F)F)cc1` gave TAAR1 antagonist -6 and TAAR1 agonist -1.
`COc1ccccc1/C=C/C(=O)Nc1cccc(S(=O)(=O)N2CCOCC2)c1` gave OX1R antag-1 10, OX1R antag-2 -5, TAAR1 antagonist 59*, TAAR1 agonist 9, CHO parental Ca -22, TAAR1 nonsel count 24*, TAAR1 antag conf 45, Ga16 nonsel ag 5 and TAAR1 ag count 3.
For O=C(Nc1ncn[nH]1)c1cc([N+](=O)[O-])ccc1Cl the results were OX1R antag-1 8, GPR7 antag -11, OX1R antag-2 -18, TAAR1 antagonist 5, TAAR1 agonist -1 and CHO parental Ca -7.
`CCc1nc2ccc(C(=O)NCCN3CCOCC3)cn2c1N(C=O)Cc1ccc(OC)cc1` gave TAAR1 antagonist -8 and TAAR1 agonist 4.
